According to PMC8694313 (RSC Advances, 2021):
Converted amounts (≈) assume the structure as drawn.

Columns and labels:
Pseudomonas aeruginosa = assay: In vitro antibacterial MIC determination; type: cell-based
How it was run: (§1)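 Bacteria grown on nutrient agar, subcultured to log phase in nutrient broth, then diluted in sterile saline to about 10^5–10^6 CFU mL−1. Test compounds diluted in acetone, DMSO or diethyl ether (ether preferred). Saturated disks placed on spread-plated inoculum and incubated at 37 °C for 24 h. MIC determined across different compound concentrations, with streptomycin as standard.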

Rhizopus arrhizus = assay: In vitro antifungal MIC, poison plate technique; type: cell-based
RAW 264.7 cells [1] = assay: Nitrite; type: cell-based, murine; conditions: RAW 264.7, 100 μM and 200 μM pre-treatment; Fig. 5
How it was run: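 RAW 264.7 cells (1 × 10^6) seeded in flasks and left to adhere overnight. Pretreated 1 h with test compound (100 or 200 μM), then 100 μM LPS for 24 h at 37 °C, 5% CO2. Supernatant mixed with an equal volume of Griess reagent (0.1% naphthylethylenediamine and 1% sulfanilamide, 1:1, in 5% phosphoric acid) for 10 min in the dark at room temperature; A540 read. Nitrite quantified from a NaNO2 standard curve (0.1–6.25 μM), expressed as μmol NO2−/mg protein. Triplicates.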

Escherichia coli = assay: In vitro antibacterial MIC determination; type: cell-based
How it was run: as §1

Aspergillus niger = assay: In vitro antifungal MIC, poison plate technique; type: cell-based
Aspergillus flavus = assay: In vitro antifungal MIC, poison plate technique; type: cell-based
[2] = tested on: cotton pellet induced granuloma; assay: Cotton pellets induced granuloma assay; type: in vivo; conditions: rat, 100 mg kg^−1 p.o. for 8 d, mean ± SEM
How it was run: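 Two sterile 10 mg cotton pellets implanted ventrally in rats, six per group. […] On day 9 rats were killed under excess ether. Pellets were freed of tissue and weighed wet, then dried at 55 °C for 6 h or to constant weight. Granuloma equals dry weight minus cotton weight. Mean ± SEM.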

COX-1 = target: T1, COX-1 (Ovis aries, UniProt P05979); assay: Colorimetric COX; type: biochemical, ovine; conditions: read-out: % inhibition of COX, COX-1
T1 sequence (P05979 25-600): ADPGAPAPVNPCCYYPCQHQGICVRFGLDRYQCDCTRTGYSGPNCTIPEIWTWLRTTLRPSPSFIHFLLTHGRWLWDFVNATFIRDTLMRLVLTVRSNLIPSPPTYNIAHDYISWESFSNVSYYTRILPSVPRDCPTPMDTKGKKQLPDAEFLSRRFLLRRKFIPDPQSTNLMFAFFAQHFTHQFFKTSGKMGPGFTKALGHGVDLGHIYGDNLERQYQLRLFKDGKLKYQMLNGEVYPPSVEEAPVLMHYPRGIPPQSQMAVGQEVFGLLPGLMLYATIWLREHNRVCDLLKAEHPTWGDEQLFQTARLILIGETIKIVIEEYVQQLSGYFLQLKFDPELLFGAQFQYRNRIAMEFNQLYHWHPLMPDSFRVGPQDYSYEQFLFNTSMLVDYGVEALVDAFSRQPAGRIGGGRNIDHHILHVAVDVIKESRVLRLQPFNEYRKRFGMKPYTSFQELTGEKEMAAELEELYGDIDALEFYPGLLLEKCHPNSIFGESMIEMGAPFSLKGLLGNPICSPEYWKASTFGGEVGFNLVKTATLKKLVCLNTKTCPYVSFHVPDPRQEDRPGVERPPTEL

[3] = tested on: carrageenan-induced paw edema; assay: Carrageenan induced hind paw edema assay; type: in vivo; conditions: rat, 100 mg kg^−1 p.o., mean ± SEM
How it was run: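 Rats, six per group, acclimatized one week (25 ± 2 °C, 12 h light/dark, standard pellets, water ad libitum). […] Paw volume measured by plethysmometer displacement to the lateral malleolus at 1, 3 and 6 h. Mean ± SEM.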

Bacillus subtillis = assay: In vitro antibacterial MIC determination; type: cell-based
How it was run: as §1

COX-2 = target: T2, COX-2 (Ovis aries, UniProt P79208); assay: Colorimetric COX; type: biochemical, ovine; conditions: read-out: % inhibition of COX, COX-2
T2 sequence (P79208 17-603): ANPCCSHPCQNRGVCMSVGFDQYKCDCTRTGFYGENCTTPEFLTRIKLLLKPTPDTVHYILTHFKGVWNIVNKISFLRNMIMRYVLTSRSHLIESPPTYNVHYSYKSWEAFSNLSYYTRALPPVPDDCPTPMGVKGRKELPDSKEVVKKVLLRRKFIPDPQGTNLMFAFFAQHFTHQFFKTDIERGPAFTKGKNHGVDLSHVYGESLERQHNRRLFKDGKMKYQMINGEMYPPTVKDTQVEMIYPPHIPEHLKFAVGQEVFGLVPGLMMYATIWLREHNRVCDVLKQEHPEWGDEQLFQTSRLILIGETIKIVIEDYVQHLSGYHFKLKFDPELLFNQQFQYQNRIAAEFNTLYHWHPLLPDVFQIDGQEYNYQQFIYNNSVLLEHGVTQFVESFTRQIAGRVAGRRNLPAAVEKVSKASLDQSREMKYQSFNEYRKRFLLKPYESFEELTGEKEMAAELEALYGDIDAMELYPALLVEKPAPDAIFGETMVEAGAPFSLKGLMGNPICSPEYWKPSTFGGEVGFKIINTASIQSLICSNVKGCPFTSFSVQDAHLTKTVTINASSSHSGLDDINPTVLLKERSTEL

RAW 264.7 cells [4] = assay: MTT assay, LPS-induced inflammation in RAW 264.7; type: cell-based, murine; conditions: RAW 264.7, pre-treatment 100 μM and 200 μM, then LPS; Fig. 4
How it was run: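 Mouse RAW 264.7 macrophages kept in high-glucose DMEM with 10% heat-inactivated FBS and 1% penicillin–streptomycin at 37 °C, 5% CO2. Cells seeded at 5 × 10^5 cells per mL, pretreated 1 h with test compound (100 or 200 μM), then stimulated with […] for 24 h. Medium replaced; 0.5 mg mL−1 MTT for 3 h; formazan dissolved in DMSO; OD read at 540 nm. Percent inflammation derived by subtracting percent viability relative to control.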

Staphylococcus aureus = assay: In vitro antibacterial MIC determination; type: cell-based
How it was run: as §1

For O=S(=O)(NC[C@@H](O)[C@@H]1CCc2cc(F)ccc2O1)c1cccs1 [Compound 8c, N-((R)-2-((S)-6-Fluorochroman-2-yl)-2-hydroxyethyl)thiophene-2-sulfonamide], the MIC (Pseudomonas aeruginosa) was 22.2 ± 0.63 µg/mL (≈ 62.1 µM), the MIC (Rhizopus arrhizus) was 22.2 ± 0.83 µg/mL (≈ 62.2 µM) and the “inhibition of LPS-induced NO production” value (RAW 264.7 cells [1]) was “strong inhibition”. The MIC (Escherichia coli) was 17.1 ± 0.47 µg/mL (≈ 47.9 µM), the MIC (Aspergillus niger) was 18.1 ± 0.46 µg/mL (≈ 50.6 µM) and the MIC (Aspergillus flavus) was 16.7 ± 0.7 µg/mL (≈ 46.8 µM). For the same compound, the “Weight, Dry (cotton pellet)” value [2] was 91.30 ± 1.72 mg, the “Weight, Wet (cotton pellet)” value [2] was 148.62 ± 1.85 mg and the inhibition at 100 µM (COX-1) was 51.1 ± 0.62%. It also gave an inhibition at 200 µM (COX-1) of 70.07 ± 0.7%, a Paw volume ([3]; 1 h after carrageenan) of 0.60 ± 0.64 mL and a Paw volume ([3]; 3 h after carrageenan) of 0.88 ± 0.31 mL. It also gave a Paw volume ([3]; 6 h after carrageenan) of 1.11 ± 0.13 mL, an MIC (Bacillus subtillis) of 21.6 ± 0.44 µg/mL (≈ 60.4 µM) and an inhibition at 100 µM (COX-2) of 40.4 ± 0.1%. The inhibition at 200 µM (COX-2) was 61.2 ± 0.72%, the “anti-inflammatory activity against LPS induced cell death / inflammation (MTT)” value (RAW 264.7 cells [4]) was “strong anti-inflammatory activity” and the MIC (Staphylococcus aureus) was 19.7 ± 0.62 µg/mL (≈ 55 µM).
CCOC(=O)NC[C@@H](O)[C@@H]1CCc2cc(F)ccc2O1 [Compound 9d, Ethyl((R)-2-((S)-6-fluorochroman-2-yl)-2-hydroxyethyl)carbamate] gave an MIC (Pseudomonas aeruginosa) of 31.7 ± 0.88 µg/mL (≈ 112 µM), an MIC (Rhizopus arrhizus) of 31.3 ± 0.45 µg/mL (≈ 110 µM) and an MIC (Escherichia coli) of 27.2 ± 0.92 µg/mL (≈ 96.1 µM). The MIC (Aspergillus niger) was 28.46 ± 0.14 µg/mL (≈ 100 µM), the MIC (Aspergillus flavus) was 25.2 ± 0.66 µg/mL (≈ 89 µM) and the inhibition at 100 µM (COX-1) was 41.4 ± 0.62%. It also gave an inhibition at 200 µM (COX-1) of 52.16 ± 0.3%, an MIC (Bacillus subtillis) of 27.7 ± 0.44 µg/mL (≈ 97.6 µM) and an inhibition at 100 µM (COX-2) of 29.7 ± 0.75%. For the same compound, the inhibition at 200 µM (COX-2) was 38.59 ± 0.29% and the MIC (Staphylococcus aureus) was 18.1 ± 0.8 µg/mL (≈ 63.8 µM).
For O=C(NC[C@@H](O)[C@@H]1CCc2cc(F)ccc2O1)OCC(Cl)(Cl)Cl [Compound 9b, 2,2,2-Trichloroethyl ((R)-2-((S)-6-fluorochroman-2-yl)-2-hydroxyethyl)carbamate], the MIC (Pseudomonas aeruginosa) was 30.36 ± 0.22 µg/mL (≈ 78.5 µM), the MIC (Rhizopus arrhizus) was 19.2 ± 0.48 µg/mL (≈ 49.8 µM) and the MIC (Escherichia coli) was 21.1 ± 0.45 µg/mL (≈ 54.7 µM). It also gave an MIC (Aspergillus niger) of 24.7 ± 0.7 µg/mL (≈ 63.9 µM), an MIC (Aspergillus flavus) of 23.8 ± 0.67 µg/mL (≈ 61.6 µM) and an inhibition at 100 µM (COX-1) of 43.1 ± 0.8%. For the same compound, the inhibition at 200 µM (COX-1) was 69.02 ± 0.5%, the Paw volume ([3]; 1 h after carrageenan) was 0.76 ± 0.48 mL and the Paw volume ([3]; 3 h after carrageenan) was 0.88 ± 0.16 mL. The Paw volume ([3]; 6 h after carrageenan) was 1.50 ± 0.25 mL, the MIC (Bacillus subtillis) was 26 ± 0.42 µg/mL (≈ 67.2 µM) and the inhibition at 100 µM (COX-2) was 37.7 ± 0.35%. For the same compound, the inhibition at 200 µM (COX-2) was 63.6 ± 0.32% and the MIC (Staphylococcus aureus) was 20.32 ± 0.06 µg/mL (≈ 52.6 µM).
In the case of Cc1ccc(-c2cc(C(F)(F)F)nn2-c2ccc(S(N)(=O)=O)cc2)cc1 [Celecoxib, reference compound], the “Weight, Dry (cotton pellet)” value [2] is reported as 78.80 ± 3.24 mg, the “Weight, Wet (cotton pellet)” value [2] is reported as 150.14 ± 3.46 mg and the Paw volume ([3]; 1 h after carrageenan) is reported as 0.80 ± 0.50 mL. It also gave a Paw volume ([3]; 3 h after carrageenan) of 0.98 ± 0.92 mL and a Paw volume ([3]; 6 h after carrageenan) of 1.58 ± 0.22 mL.
In the case of O=[N+]([O-])c1cc(S(=O)(=O)NC[C@@H](O)[C@@H]2CCc3cc(F)ccc3O2)ccc1Cl [Compound 8d, 4-Chloro-N-((R)-2-((S)-6-Fluorochroman-2-yl)-2-hydroxyethyl)-3-nitrobenzenesulfonamide], the MIC (Pseudomonas aeruginosa) is reported as 27.4 ± 0.65 µg/mL (≈ 63.6 µM), the MIC (Rhizopus arrhizus) is reported as 18.6 ± 0.65 µg/mL (≈ 43.3 µM) and the “inhibition of LPS-induced NO production” value (RAW 264.7 cells [1]) is reported as “strong inhibition”. It also gave an MIC (Escherichia coli) of 24.2 ± 0.72 µg/mL (≈ 56.1 µM), an MIC (Aspergillus niger) of 15.3 ± 0.15 µg/mL (≈ 35.5 µM) and an MIC (Aspergillus flavus) of 17 ± 0.7 µg/mL (≈ 39.6 µM). For the same compound, the inhibition at 100 µM (COX-1) was 53.88 ± 0.3%, the inhibition at 200 µM (COX-1) was 69.64 ± 0.18% and the Paw volume ([3]; 1 h after carrageenan) was 0.78 ± 0.88 mL. The Paw volume ([3]; 3 h after carrageenan) was 1.08 ± 0.40 mL, the Paw volume ([3]; 6 h after carrageenan) was 1.50 ± 0.64 mL and the MIC (Bacillus subtillis) was 18.3 ± 0.21 µg/mL (≈ 42.5 µM). For the same compound, the inhibition at 100 µM (COX-2) was 39.3 ± 0.77%, the inhibition at 200 µM (COX-2) was 63.88 ± 0.46% and the “anti-inflammatory activity against LPS induced cell death / inflammation (MTT)” value (RAW 264.7 cells [4]) was “strong anti-inflammatory activity”. The MIC (Staphylococcus aureus) was 17.4 ± 0.4 µg/mL (≈ 40.5 µM).
